Experimental data from ChEMBL document CHEMBL2311419, “Discovery of coumarin-dihydropyridine hybrids as bone anabolic agents” (J Med Chem, 2013).
Activity calls are given as the source filed them. The calls are words filed in the database; no cut-off is given here.

What was measured:
[1] = system: Mus musculus; assay: Induction of osteoblast differentiation in ovariectomized BALB/c mouse model assessed as upregulation of COL1 mRNA expression at 1 mg/kg/day, po qd for 8 weeks by qPCR analysis; format: functional, organism-based
[2] = system: Calvarial osteoblast; assay: Induction of osteoblastogenesis in mouse calvarial osteoblasts assessed as increase in expression of RUNX2 gene at 100 pM to 10 nM by qPCR analysis relative to control; format: functional
[3] = organism: Mus musculus; assay: Stimulation of alkaline phosphatase activity in mouse calvarial osteoblasts at 1 pM to 1 uM after 48 hrs by spectrophotometric analysis
Method in brief: (§1)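 Calvarial osteoblasts were exposed to compounds over 1 pM to 1 µM. ALP activity was read spectrophotometrically as optical density at 405 nm. Results were expressed as % ALP activity, with EC50 and Emax derived from the concentration series.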

[4] = system: Mus musculus; assay: Induction of osteoblast differentiation in ovariectomized BALB/c mouse model assessed as upregulation of RUNX2 mRNA expression at 1 mg/kg/day, po qd for 8 weeks by qPCR analysis; format: functional, organism-based
[5] = Cytotoxicity against mouse calvarial osteoblasts assessed as cell viability at 1 pM to 1 uM after 48 hrs by MTT assay; format: cell-based; details: calvarial osteoblast
[6] = system: Mus musculus; assay: Induction of new bone formation in ovariectomized BALB/c mouse model assessed as increase in bone formation rate at 1 mg/kg/day, po qd for 8 weeks by bone histomorphometry analysis (Rvb =0.10 um'3/um'2/day); format: functional
[7] = system: Mus musculus; assay: Inhibition of osteoclastogenesis in ovariectomized BALB/c mouse model assessed as suppression of TRAP gene expression at 5 to 10 mg/kg/day, po qd for 8 weeks by qPCR analysis; format: functional, organism-based
[8] = Stimulation of alkaline phosphatase activity in mouse calvarial osteoblasts after 48 hrs by spectrophotometric analysis; method in brief: as §1
[9] = system: Mus musculus; assay: Antiosteoporotic activity in ovariectomized BALB/c mouse model assessed as restoration of ovariectomy-induced increase in structural model index at 10 mg/kg/day, po qd for 8 weeks; format: functional, organism-based
[10] = system: Mus musculus; assay: Induction of new bone formation in ovariectomized BALB/c mouse model assessed as increase in bone formation rate at 5 mg/kg/day, po qd for 8 weeks by bone histomorphometry analysis (Rvb =0.10 um'3/um'2/day); format: functional
[11] = organism: Mus musculus; assay: Stimulation of alkaline phosphatase activity in mouse calvarial osteoblasts assessed as concentration required for maximum activity after 48 hrs by spectrophotometric analysis; method in brief: as §1
[12] = system: Calvarial osteoblast; assay: Induction of osteoblastogenesis in mouse calvarial osteoblasts assessed as increase in expression of ALP gene at 100 pM by qPCR analysis relative to control; format: functional, cell-based
[13] = system: Calvarial osteoblast; assay: Induction of osteoblastogenesis in mouse calvarial osteoblasts assessed as increase in RUNX2 expression at 100 pM to 10 nM by Western blotting analysis; format: functional, cell-based
[14] = system: Mus musculus; assay: Antiosteoporotic activity in ovariectomized BALB/c mouse model assessed as restoration of ovariectomy-induced increase in trabecular separation at 10 mg/kg/day, po qd for 8 weeks (reference value: 0.99+/-0.08mm); format: functional, Trabecula
[15] = system: Calvarial osteoblast; assay: Induction of osteoblastogenesis in mouse calvarial osteoblasts assessed as increase in expression of BMP2 gene at 100 pM by qPCR analysis relative to control; format: functional, cell-based
[16] = system: Mus musculus; assay: Induction of new bone formation in ovariectomized BALB/c mouse model assessed as increase in mineral apposition rate at 10 mg/kg/day, po qd for 8 weeks by bone histomorphometry analysis (Rvb =0.11 um/day); format: functional
[17] = system: Mus musculus; assay: Antiosteoporotic activity in ovariectomized BALB/c mouse model assessed as restoration of ovariectomy-induced increase in trabecular separation at 5 mg/kg/day, po qd for 8 weeks (reference value: 0.99+/-0.08mm); format: functional, Trabecula
[18] = system: Mus musculus; assay: Hepatotoxicity against BALB/c mouse assessed as morphological changes at 1 to 10 mg/kg/day, po after 2 months; format: toxicity, organism-based; set-up: route oral; details: in vivo
[19] = system: Mus musculus; assay: Antiosteoporotic activity in ovariectomized BALB/c mouse model assessed as restoration of ovariectomy-induced reduction in trabecular number at 10 mg/kg/day, po qd for 8 weeks (reference value: 0.12+/-0.02 /mm); format: functional, Trabecula
[20] = system: Mus musculus; assay: Antiosteoporotic activity in ovariectomized BALB/c mouse model assessed as restoration of ovariectomy-induced deterioration of trabecular microarchitecture at 1 to 10 mg/kg/day, po qd for 8 weeks; format: functional, organism-based; details: Trabecula
[21] = system: Calvarial osteoblast; assay: Induction of osteoblastogenesis in mouse calvarial osteoblasts assessed as increase in expression of BMP2 gene at 100 pM to 10 nM by qPCR analysis relative to control; format: functional
[22] = system: Calvarial osteoblast; assay: Induction of osteoblastogenesis in mouse calvarial osteoblasts assessed as increase in expression of ALP gene at 100 pM to 10 nM by qPCR analysis relative to control; format: functional
[23] = system: Mus musculus; assay: Inhibition of osteoclastogenesis in ovariectomized BALB/c mouse model assessed as suppression of RANK gene expression at 1 mg/kg/day, po qd for 8 weeks by qPCR analysis; format: functional, organism-based
[24] = system: Calvarial osteoblast; assay: Induction of osteoblastogenesis in mouse calvarial osteoblasts assessed as increase in expression of osteocalcin gene at 100 pM to 10 nM by qPCR analysis relative to control; format: functional
[25] = system: Mus musculus; assay: Inhibition of osteoclastogenesis in ovariectomized BALB/c mouse model assessed as suppression of TRAP gene expression at 1 mg/kg/day, po qd for 8 weeks by qPCR analysis; format: functional, organism-based
[26] = system: Mus musculus; assay: Antiosteoporotic activity in ovariectomized BALB/c mouse model assessed as restoration of ovariectomy-induced reduction in trabecular number at 5 mg/kg/day, po qd for 8 weeks (reference value: 0.12+/-0.02 /mm); format: functional, Trabecula
[27] = system: Mus musculus; assay: Inhibition of bone turnover in ovariectomized BALB/c mouse model assessed as reduction in ovariectomy-induced serum CTx levels at 1 mg/kg/day, po qd for 8 weeks by ELISA; format: functional, organism-based
[28] = system: Mus musculus; assay: Induction of osteoblast differentiation in ovariectomized BALB/c mouse model assessed as upregulation of RUNX2 mRNA expression po administered qd for 8 weeks by qPCR analysis; format: functional, organism-based
[29] = system: Mus musculus; assay: Inhibition of osteoclastogenesis in ovariectomized BALB/c mouse model assessed as increase in OPG/RANKL ratio at 5 to 10 mg/kg/day, po qd for 8 weeks by qPCR analysis; format: functional, organism-based
[30] = system: Mus musculus; assay: Antiosteoporotic activity in ovariectomized BALB/c mouse model assessed as restoration of ovariectomy-induced increase in trabecular separation at 1 mg/kg/day, po qd for 8 weeks (reference value: 0.99+/-0.08mm); format: functional, Trabecula
[31] = system: Mus musculus; assay: Antiosteoporotic activity in ovariectomized BALB/c mouse model assessed as restoration of ovariectomy-induced reduction in bone volume/trabecular volume at 5 mg/kg/day, po qd for 8 weeks (reference value: 0.45+/-0.07%); format: functional, Trabecula; set-up: scale not given: the % may be the effect or the level left
[32] = system: Calvarial osteoblast; assay: Induction of osteoblastogenesis in mouse calvarial osteoblasts assessed as increase in expression of COL1 gene at 100 pM by qPCR analysis relative to control; format: functional, cell-based
[33] = system: Mus musculus; assay: Induction of osteoblast differentiation in ovariectomized BALB/c mouse model assessed as upregulation of BMP2 mRNA expression at 1 mg/kg/day, po qd for 8 weeks by qPCR analysis; format: functional, organism-based

**Q.** Which Activity [1] does the source give for CCOC(=O)C1=C(C)NC2=C(C(=O)CCC2)C1c1cc(C(C)CC)c2oc(=O)c(C(=O)OC)cc2c1 (stereo not drawn) here?
**A.** Active

**Q.** And the “fold change (FC)” value [2]?
**A.** 1.5

**Q.** What about the Activity [3] of the same compound?
**A.** 80%

**Q.** And the Activity [4]?
**A.** Active

**Q.** And the Activity [5]?
**A.** Non-toxic

**Q.** And the Activity [6]?
**A.** 0.37 um3/um2/day

**Q.** What about the inhibition [7] of the same compound?
**A.** Active

**Q.** And the EC50 [8]?
**A.** 1170 nM

**Q.** What about the Activity [9] of the same compound?
**A.** Active

**Q.** What about the Activity [10] of the same compound?
**A.** 0.33 um3/um2/day

**Q.** And the Concentration giving maximum ALP activity [11]?
**A.** 100 pM

**Q.** What about the Activity [12] of the same compound?
**A.** Active

**Q.** What about the Activity [13] of the same compound?
**A.** Active

**Q.** What about the Activity [14] of the same compound?
**A.** 0.68 mm

**Q.** And the Activity [15]?
**A.** Active

**Q.** And the Activity [16]?
**A.** 0.276 micrometer/day

**Q.** And the Activity [17]?
**A.** 0.72 mm

**Q.** And the Activity [18]?
**A.** Non-toxic

**Q.** And the Activity [19]?
**A.** 0.32 /millimeter

**Q.** What about the Activity [20] of the same compound?
**A.** Active

**Q.** And the “fold change (FC)” value [21]?
**A.** 1.5

**Q.** And the “fold change (FC)” value [22]?
**A.** 1.5

**Q.** What about the inhibition [23] of the same compound?
**A.** Active

**Q.** And the “fold change (FC)” value [24]?
**A.** 1.5

**Q.** And the inhibition [25]?
**A.** Active

**Q.** What about the Activity [26] of the same compound?
**A.** 0.3 /millimeter

**Q.** And the inhibition [27]?
**A.** Active

**Q.** What about the Activity [28] of the same compound?
**A.** Dose-dependent effect

**Q.** And the inhibition [29]?
**A.** Active

**Q.** And the Activity [30]?
**A.** 0.66 mm

**Q.** And the Activity [31]?
**A.** 2.33%

**Q.** What about the Activity [32] of the same compound?
**A.** Active

**Q.** What about the Activity [33] of the same compound?
**A.** Active
